Data reported in ChEMBL document CHEMBL4513216, “Probing the Open Global Health Chemical Diversity Library for Multistage-Active Starting Points for Next-Generation Antimalarials” (ACS Infect Dis, 2020).

Assay: Toxicity liver stage against HepG2, at 10uM
Type: cell-based
Set-up: test concentration 10 uM, cell line HepG2-A16-CD81EGFP
Conditions: human, HepG2-A16-CD81EGFP cells; read-out: INHIBITION
Procedure, shortened: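 Uninfected HepG2-A16-CD81EGFP cells, 3 × 10^3 per well, 1536-well, plated on prespotted compound at 10 μM final, parasite-free screening media added to match infected plates; puromycin 10 μM positive, DMSO 0.5% negative; run in parallel with 48 h PbLuc assay at 37 °C, 5% CO2; viability by CellTiter-Glo luminescence, normalized to controls.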

Compound	cytotoxicity at 10 µM [%]
Cc1c(C)n2c(SCC(=O)N3CCOCC3)nnc2[nH]c1=O	3.26
O=C(O)C1CCCN(c2nc3c(-c4ccccc4)csc3c(=O)[nH]2)C1 (configuration not stated)	-10.1
C1CCN(c2nc(N3CCOCC3)nc3[nH]nnc23)CC1	8.95
O=C(Cn1ccc2ccccc21)N1CCC(Oc2ncccc2Br)CC1	4.51
COc1ncc(NC(=O)c2ccco2)c(OC)n1	-3.74
O=C(Nc1ccc2c(c1)OCO2)Nc1cnn(C2CCOCC2)c1	-8.54
COCc1cnc2n1CCN(S(=O)(=O)N(C)C)C2C (configuration not stated)	16.8
CC(C)n1ccc(-c2cc(C(=O)NC3CC3)c3ccccn23)n1	-5.4
CC(C)CN1C(=O)CO[C@@H]2CN(C(=O)[C@H]3CCCO3)C[C@H]21	-5.12
CCCc1noc(C2CCN(C(=O)CCn3nc(C)cc3C)CC2)n1	7.47
CCOc1cc(C(=O)N2CCOCC2)cc2occc12	-4.92
Cc1ccc(CN2C(=O)CCC2C(=O)Nc2cnn(C)c2)o1 (configuration not stated)	-3.72
Oc1ccc(C2Nc3ccccc3C3=NCCCN32)cc1 (configuration not stated)	-39.1
O=C(N[C@@H]1CCC[C@@H](N2CCOCC2)[C@@H]1O)c1ncccn1	-25.9
CCN(Cc1ccncc1)CC1(O)CCN(C(=O)c2cnn(C)c2)C1 (configuration not stated)	-26.9
Cc1noc(C)c1-c1cccc(CC2CCN(C(=O)CN)C2)n1 (configuration not stated)	-3.36
Cc1cccc(Nc2nccnc2C2CCCN(CC(=O)N(C)C)C2)n1 (configuration not stated)	-3.03
Cc1n[nH]c(C)c1-c1nccnc1CC1CCN(C(C)C)CC1	-5.36
Cn1ccc(C(=O)N2CCCC(c3cc(O)n(C)n3)C2)n1 (configuration not stated)	-13.7
CC1CCCCN1c1nc2c(c(=O)[nH]1)CCN(Cc1ccccn1)C2 (configuration not stated)	-10.7
COc1cnc(C2(O)CCN(C(=O)c3scnc3C)CC2)c(OC)n1	-6.41

Compound	cytotoxicity at 10 µM [%]
Cc1nccn1-c1cccc(C2CCCN(C3CCCC3)C2)n1 (configuration not stated)	-12.7
Cc1cncc(C2CCCN(C(=O)c3cn(C)nc3C)C2)n1 (configuration not stated)	-7.91
CC(=O)N1CCCC(c2cccc(-n3ccnc3)n2)C1 (configuration not stated)	-9.08
COc1ccc(CN2C[C@@H](O)[C@](O)(CNC(=O)c3ccccn3)C2)cc1	8.46
CCC(=O)N1CCC(Cc2ccccc2-c2ccccc2)(C(N)=O)C1 (configuration not stated)	-0.105
O=C1NCc2ccccc2CC12CCN(Cc1ccccc1Cl)CC2	5.86
CC(C)CN(C(=O)COc1ccc(C(N)=O)cc1)C1CCN(C)CC1	-3.24
CN(C)c1ncc(NC(=O)c2cccc(Nc3cnn(C)c3)c2)cn1	-2.93
COCC(C)NC(=O)c1sccc1-n1cnnn1 (configuration not stated)	-0.132
CC(C)c1nc(C(=O)N(C)c2ccc(Br)cn2)cs1	7.84
COc1cccc(-c2nc(CNCCc3cccnc3)cs2)c1	-1.77
CC(=O)NCCCNCc1ccc(Cl)c2cccnc12	-3.17
COc1cccnc1NC(=O)COc1c(C)cccc1C	0.819
COc1cccc(NC(=O)NC(C)(C)c2noc(C)n2)c1	7.35
CCC1CN(Cc2nnc(C3CC3)o2)CCN1CCOC (configuration not stated)	3.13
CC(C)c1ncc2c(n1)CN(Cc1nc3c(F)cccc3[nH]1)CC2	1.09
Cn1c(SCC(O)COCc2ccccc2Cl)nnc1C1CC1 (configuration not stated)	-2.24
N#Cc1nccnc1NC1CCN(c2ccccc2OC(F)F)C1 (configuration not stated)	12.8
CCN(C(=O)c1ccc2nncn2c1)C(C)Cc1ccc(OC)cc1 (configuration not stated)	-5.53
Cn1cc(CCCNS(=O)(=O)N2CCCC2c2ccco2)cn1 (configuration not stated)	9.38
CCN(CC)c1ccc(NC(=O)NCC2(C(N)=O)CCOCC2)cn1	7.15

Compound	cytotoxicity at 10 µM [%]
COc1ccc(CCn2cnnc2[S+](C)[O-])cc1 (configuration not stated)	3.4
CC(=O)N(C)c1nc(Cn2nnnc2C2CCCC2)cs1	2.11
CC(C)N(CCCNC(=O)C1CCCN(C(N)=O)C1)S(C)(=O)=O (configuration not stated)	-8.51
O=C(Cn1ncc2ccccc21)Nc1ccnn1CC1CCOC1 (configuration not stated)	3.03
CN(C)C(=O)N1CC(C(=O)NCC2CC2)C2(CCOCC2)C1 (configuration not stated)	-95.1
CC(=O)N1CCC(n2nccc2-c2cnc(N)nc2)CC1	1.3
Cc1cc2c(=O)n(CCSc3cnn[nH]3)cnc2s1	10.1
CC(Cn1ccnc1)NCc1ccc2nonc2c1 (configuration not stated)	2.57
COc1cccc2c1OCCCN(Cc1ncccc1C(=O)O)C2	4.12
CCn1cc(-c2n[nH]c(=O)n2-c2ccc3c(c2)OCO3)c(C)n1	2.25
CCOCc1nccc(-c2ccc(OCC)c(C(=O)O)c2)n1	2.55
Cc1nccc(N2CC[C@@H]3[C@@H](CCC(=O)N3CCc3ccccc3)C2)n1	2.19
Cc1ccccc1SC1CCN(C(=O)[C@@H]2C[C@@H](N)CN2)CC1	-7.69
O=C1[C@@H]2CN(c3ncnc4[nH]ccc34)C[C@]2(C(=O)O)CN1CC1CC1	2.62
O=C(CN1C(=O)CCNC1=O)N1CCC2(CCc3ccccc32)CC1	-11.2
CNc1cc(-c2ccccc2CN)c2cc[nH]c2n1	-1.43
COC(=O)CCNC(=O)c1coc(COc2ccc(F)cc2)n1	-4.1
CCn1ccnc1CN1CCCN(CC2CC2)C(C(C)C)C1 (configuration not stated)	2.63
Cc1cc(C)c(-n2cccn2)c(CN2CCOCC(CN(C)C)C2)c1 (configuration not stated)	-8.83
O=C1O[C@@H]2CN(Cc3cc4ccccc4s3)C[C@@H]2N1Cc1ccccn1	10.2
CSCCc1nc(C(C)C)nn1-c1ccncc1C	1.63

Compound	cytotoxicity at 10 µM [%]
CCN(CC)C1CCN(c2nccc(C3CCCC3)n2)C1 (configuration not stated)	-12.7
CCN(C)CC(=O)N1CCC(c2cc(N3CCOCC3)nc(C)n2)CC1	6.9
COCc1nc(CN2CC(=O)N(C)c3ccccc3C2=O)no1	-6.03
CN1C[C@H]2CNC[C@@]2(C(=O)NC2CCN(c3ncccc3C#N)CC2)C1	-0.766
CC(C)[C@H]1CN(S(=O)(=O)c2cccnc2)C[C@@H]1N	1.31
Cc1ccc(-c2ccnc(N3CCC4(CCO4)CC3)n2)c(C)n1	2.05
Cc1cccc(-c2ncc(CNC(C)Cc3ccncc3)cn2)c1 (configuration not stated)	-8.18
c1ccc(COc2ccccc2NC2CCOCC2)nc1	2.2
Cc1nc(C)c(C(=O)N2CCCC(C(=O)c3nccn3C)C2)s1 (configuration not stated)	2.3
CCCc1cc(=O)[nH]c(-c2ccccc2CN(C)CCC(C)C)n1	3.53
CCN1CCN(C(=O)COc2ccc(CN(C)S(C)(=O)=O)cc2)CC1	3.3
Cc1cnccc1NCCn1ccnc1C1CCOC1 (configuration not stated)	3.8
CCCc1cc(NCCC2CCCOC2)n2nccc2n1 (configuration not stated)	3.63
N#Cc1ccc(C(=O)N2C[C@@H](CN3CCCC3)C[C@H](CO)C2)cc1	-2.86
CCC1CCCN(Cc2nc(N)c3ccccc3n2)C1 (configuration not stated)	-11.2
COc1ccc(CCCC(=O)N2CCCC(n3cccn3)C2)cc1 (configuration not stated)	-7.36
Cc1noc(C)c1C(=O)N1Cc2ncn(C)c2C(COCC(C)C)C1 (configuration not stated)	-105
COc1cc(Br)c(CNC2CCCNC2=O)cc1OC (configuration not stated)	1.93
CC(C)N(C)Cc1nnc2n1CCCN(S(=O)(=O)C1CC1)C2	-0.48
